Yeast superoxide: reduction of superoxide in aged yeast, primary screen, HTS; S. cerevisiae aged cells, superoxide DHE fluorescence; hits give low values; superoxide response (% of plate mean), % at 10 µM; 330,000 compounds, 0.18% hits;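 active = superoxide response under a set limit, about three screen SD below normal, cut at about 65% in these data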;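 note: yeast aged for seven days with compound at 30 °C before DHE staining; 100% = average MFI of all compound-treated wells on the plate with controls excluded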
TRPC6 activator: mouse TRPC6 channel activators, primary screen, cell-based, HEK293, membrane potential dye | HEK293-TRPC6 membrane potential dye fluorescence; hits give high values | 310,000 compounds, 0.13% hits | AID 2550, 2010 | Short transient receptor potential channel 6 (Mus musculus), Q61143 | B-score at 10 µM;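 active = B-score of the integrated fluorescence ratio above library mean plus 3 SD, and starting fluorescence ratio within library mean plus 5 SD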;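 note: higher score means more depolarization so channel activation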
TRPC4 inh: inhibitors of mouse TRPC4 channel, primary screen, Fluo4 calcium, HEK293 TRPC4beta/mu-opioid cells | 300,000 compounds, 0.39% hits | AID 2247, 2010 | DAMGO-evoked Fluo4 calcium flux; hits give low values | Short transient receptor potential channel 4 (Mus musculus), Q9QUQ5 | B-score at 10 µM;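 active = B-score over 3 SD under the library average, no early fluorescence shift, positive overall ratio signal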
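Assay system: HEK293 cells with stable TRPC4beta plus mu-opioid receptor expression. Dosing: single dose. Measured by: Fluo4 Ca2+ flux fluorescence. Also added: DAMGO in two steps, submaximal then maximal. Read-out: B score from integrated Fluo4 fluorescence ratio.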
TRPC6 inhibitor: mouse TRPC6 channel inhibitors, primary screen, cell-based, HEK293, membrane potential dye; Short transient receptor potential channel 6 (Mus musculus), Q61143; ACh-evoked depolarization; hits give low values; B-score at 10 µM; 310,000 compounds, 1.1% hits; AID 2553, 2010;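 active = B-score under library mean minus 3 SD, initial fluorescence not abnormally high, positive integrated signal ratio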;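 note: B-score derived from integrated fluorescence ratio over the kinetic read; more negative B-score means stronger inhibition of depolarization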
TRPC4 potent: positive allosteric modulators of TRPC4, primary screen, cell-based, mouse TRPC4beta, HEK293 mu-opioid, Fluo-4 calcium. Short transient receptor potential channel 4 (Mus musculus), Q9QUQ5. DAMGO EC20, Fluo-4 Ca2+ flux; hits give high values. B-score at 10 µM. 310,000 compounds, 0.42% hits;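 active = B-score of calcium response area above 5 SD of library B-scores, with initial fluorescence ratio within 5 SD of library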;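 note: B-score of integrated fluorescence ratio over time as area under calcium response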
TRPC4 agonist: activators of mouse TRPC4 channel, primary screen, Fluo4 calcium, HEK293 TRPC4beta/mu-opioid cells. AID 2237, 2010. 310,000 compounds, 0.49% hits. Short transient receptor potential channel 4 (Mus musculus), Q9QUQ5. Fluo4 calcium fluorescence; hits give high values. B-score at 10 µM;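 active = B-score above 5 SD of library B-scores, and initial fluorescence ratio not above library mean plus 5 SD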;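 note: positive B-score marks a calcium rise read as TRPC4 activation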
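Material: HEK293 stable line with TRPC4beta plus mu-opioid receptor; technique: Fluo4 calcium-sensitive dye fluorescence, kinetic, 1 Hz baseline; timing: Fluo4 dye loading 45 min at room temperature, 110 s recording; controls: assay buffer as low control, maximal DAMGO as high control; read-out: integrated baseline-normalised fluorescence ratio, converted to per-well B score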
Superoxide pick: superoxide lowering in aged yeast cells, confirmation, cherry picked compounds; 850 compounds, 1% hits; superoxide response (% of plate), % at 10 µM; S. cerevisiae aging, superoxide DHE fluorescence; hits give low values; shares compounds with Yeast superoxide;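 active = superoxide signal below 65% of the plate average of sample wells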;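 note: cells aged with compound for 7 days at 30 degrees C before staining; 100% equals mean DHE fluorescence of all compound wells on the plate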
DHE fluor count: DHE quenching or ROS scavenging interference in aged yeast, artefact control for yeast caloric restriction mimetic project, S. cerevisiae BY4741, flow cytometry. fluorescence response, % at 10 µM. DHE fluorescence; hits give low values. 850 tested, under 10 active. shares compounds with Yeast superoxide;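 active = fluorescence response below 15%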;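 note: percent of the mean fluorescence averaged over all compound wells on the plate; lower means stronger quenching of DHE signal or ROS scavenging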
* marks the source's active call; other numbers are inactive results. Hits are enriched below; roughly 2.3% of the tested compounds scored in any of these assays.

What do the screens show for `Cc1ccc(C(O)c2nc3ccccc3n2C(C)C)cc1` (stereo not given)?
Yeast superoxide: 102; TRPC6 activator: inactive; TRPC4 inh: inactive; TRPC6 inhibitor: inactive; TRPC4 potent: inactive; TRPC4 agonist: inactive

What do the screens show for `CC(C)n1c(=O)c2c(O)cc(=O)oc2c2ccccc21`?
Yeast superoxide: 71; TRPC6 activator: inactive; TRPC4 inh: inactive; TRPC6 inhibitor: inactive; TRPC4 potent: inactive; TRPC4 agonist: inactive; Superoxide pick: 87; DHE fluor count: 98

How did CC(C)(C)c1ccc(-c2nnc(SCC(=O)c3ccc4c(c3)OCCO4)o2)cc1 do in these assays?
Yeast superoxide: 98; TRPC6 activator: inactive; TRPC4 inh: inactive; TRPC6 inhibitor: inactive; TRPC4 potent: inactive; TRPC4 agonist: inactive

What do the screens show for `Cc1nc2cc(-c3ccc(Br)cc3)[nH]n2c(=O)c1Cl`?
Yeast superoxide: 101; TRPC6 activator: inactive; TRPC4 inh: inactive; TRPC6 inhibitor: inactive; TRPC4 potent: inactive; TRPC4 agonist: inactive; Superoxide pick: 94; DHE fluor count: 90

What do the screens show for `O=C(O)c1ccccc1C(=O)NCc1cccnc1`?
Yeast superoxide: 90; TRPC6 activator: inactive; TRPC4 inh: inactive; TRPC6 inhibitor: inactive; TRPC4 potent: inactive; TRPC4 agonist: inactive

How did Cc1ccccc1Nc1c(-c2cccnc2)nc2ccc(Br)cn12 do in these assays?
Yeast superoxide: 96; TRPC6 activator: inactive; TRPC4 inh: inactive; TRPC6 inhibitor: inactive; TRPC4 potent: inactive; TRPC4 agonist: inactive

What do the screens show for `CS(=O)c1ccccc1-c1nc(-c2ccc(Cl)cc2)no1` (stereo not given)?
Yeast superoxide: 113; TRPC6 activator: inactive; TRPC4 inh: inactive; TRPC6 inhibitor: inactive; TRPC4 potent: inactive; TRPC4 agonist: inactive

How did CN(Cc1cn[nH]c1-c1cc2ccccc2o1)CC1CCOCC1 do in these assays?
Yeast superoxide: 99; TRPC6 activator: inactive; TRPC4 inh: inactive; TRPC6 inhibitor: inactive; TRPC4 potent: inactive; TRPC4 agonist: inactive

Results for O=C(CN1CCN(CC(=O)Nc2ccccc2Cl)CC1)Nc1ccc(F)c(F)c1 ?
Yeast superoxide: 44*; TRPC6 activator: inactive; TRPC4 inh: inactive; TRPC6 inhibitor: inactive; TRPC4 potent: inactive; TRPC4 agonist: inactive; Superoxide pick: 95; DHE fluor count: 94

How did CCN(CC)S(=O)(=O)c1cccc(NC(=O)COC(=O)C2=COCCO2)c1 do in these assays?
Yeast superoxide: 100

How did Cc1cc(NC(=O)COc2nnc(-c3ccccc3)c3ccccc23)no1 do in these assays?
Yeast superoxide: 93

Results for Cc1cccc(NC(=O)CNC(=O)c2ccccc2Cl)n1 ?
Yeast superoxide: 111; TRPC6 activator: inactive; TRPC4 inh: inactive; TRPC6 inhibitor: inactive; TRPC4 potent: inactive; TRPC4 agonist: inactive

How did CCc1ccccc1NC(=O)Cn1nc(C)n2cccc2c1=O do in these assays?
Yeast superoxide: 63*; TRPC6 activator: inactive; TRPC4 inh: inactive; TRPC6 inhibitor: inactive; TRPC4 potent: inactive; TRPC4 agonist: inactive; Superoxide pick: 98; DHE fluor count: 88

How did COc1ccc(S(=O)(=O)N2CC=C(C(=O)NC3CCCC3)CC2)cc1 do in these assays?
Yeast superoxide: 63*; TRPC6 activator: inactive; TRPC4 inh: inactive; TRPC6 inhibitor: inactive; TRPC4 potent: inactive; TRPC4 agonist: inactive; Superoxide pick: 103; DHE fluor count: 93

What do the screens show for `COc1ccc(C2=CC(c3sccc3C)n3nnnc3N2)cc1` (stereo not given)?
Yeast superoxide: 98; TRPC6 activator: inactive; TRPC4 inh: inactive; TRPC6 inhibitor: inactive; TRPC4 potent: inactive; TRPC4 agonist: inactive

Results for CCc1ccc(N2CCN(C(=O)c3ccc4c(c3)OCO4)CC2)cc1 ?
Yeast superoxide: 102; TRPC6 activator: inactive; TRPC4 inh: inactive; TRPC6 inhibitor: inactive; TRPC4 potent: inactive; TRPC4 agonist: inactive

What do the screens show for `CC(C)(C)Nc1ncnc2c1cnn2-c1ccccc1`?
Yeast superoxide: 87; TRPC6 activator: inactive; TRPC4 inh: inactive; TRPC6 inhibitor: inactive; TRPC4 potent: inactive; TRPC4 agonist: inactive; Superoxide pick: 100; DHE fluor count: 95

What do the screens show for `CC(=O)O[C@H]1CC[C@@]2(C)[C@@H](CC[C@H]3[C@@H]4CC[C@H](C(C)O)[C@@]4(C)CC(=O)[C@@H]32)C1` (stereo not given in full)?
Yeast superoxide: 98; TRPC6 activator: inactive; TRPC4 inh: inactive; TRPC6 inhibitor: inactive; TRPC4 potent: inactive; TRPC4 agonist: inactive

Results for CN1CCc2c(C#N)c(N3CCOCC3)nc(NCC3CCCO3)c2C1 (stereo not given) ?
Yeast superoxide: 113; TRPC6 activator: inactive; TRPC4 inh: inactive; TRPC6 inhibitor: inactive; TRPC4 potent: inactive; TRPC4 agonist: inactive

How did O=C(COC(=O)CCCSc1nc2ccccc2[nH]1)Nc1cccc(F)c1 do in these assays?
Yeast superoxide: 77; TRPC6 activator: inactive; TRPC4 inh: inactive; TRPC6 inhibitor: inactive; TRPC4 potent: inactive; TRPC4 agonist: inactive
